Assays:
Assay type in all cases: functional, cell-based
HSC-2 [1] = experiment: Phototoxicity against human HSC2 cells irradiated with 4.1 J/cm^2 broad spectrum light treated 2 hrs before irradiation measured after 24 hrs by MTT assay; settings: HSC-2, light or radiation study
In short: (§1)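 HL60 at 15000 cells/well; HSC-2 and HK1 at 3000 cells/well, adhered overnight; phenol-red-free medium with 10% FBS. Compound tested at 0.001–100.0 μM from DMSO stock; controls 0.01% DMSO. After 2 h, irradiated with broad-spectrum light at 6.8 mW/cm2, or dark. After 24 h, MTT 4 h at 37 °C, formazan in DMSO, A570. Three determinations, mean ± SD.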

HL-60 [2] = experiment: Cytotoxicity against human HL60 cells after 24 hrs by MTT assay; settings: HL-60, 24 h; in short: as §1
HSC-2 [3] = experiment: Cytotoxicity against human HSC2 cells after 24 hrs by MTT assay; settings: HSC-2, 24 h; in short: as §1
HL-60 [4] = experiment: Phototoxicity against human HL60 cells irradiated with 4.1 J/cm^2 broad spectrum light treated 2 hrs before irradiation measured after 24 hrs by MTT assay; settings: HL-60, light or radiation study; in short: as §1
[5] = Phototoxicity against human HK1 cells irradiated with 4.1 J/cm^2 broad spectrum light treated 2 hrs before irradiation measured after 24 hrs by MTT assay; settings: HK-1, light or radiation study; in short: as §1
[6] = Cytotoxicity against human HK1 cells after 24 hrs by MTT assay; settings: HK-1, 24 h; in short: as §1

## CCCCOC(=O)/C=C/C1=C(C)C2=Cc3c(C)cc(C)n3[B-](F)(F)[N+]2=C1C
HSC-2 [1]
  IC50: 0.6 µM
HL-60 [2]
  IC50: > 100 µM
HSC-2 [3]
  IC50: > 100 µM
HL-60 [4]
  IC50: 0.49 µM
[5]
  IC50: 1.1 µM
[6]
  IC50: 99.6 µM

## CC1=C(S(=O)(=O)O)C(C)=[N+]2C1=C(c1ccc(I)cc1)c1c(C)c(S(=O)(=O)O)c(C)n1[B-]2(F)F
HSC-2 [1]
  IC50: 59.4 µM
HL-60 [2]
  IC50: > 100 µM
HSC-2 [3]
  IC50: > 100 µM
HL-60 [4]
  IC50: 54.3 µM
[5]
  IC50: 59 µM
[6]
  IC50: > 100 µM

## CC1=C(/C=C/C(=O)O)C(C)=[N+]2C1=Cc1c(C)cc(C)n1[B-]2(F)F
HSC-2 [1]
  IC50: > 100 µM
HL-60 [2]
  IC50: > 100 µM
HSC-2 [3]
  IC50: > 100 µM
HL-60 [4]
  IC50: > 100 µM
[5]
  IC50: > 100 µM
[6]
  IC50: > 100 µM

## CC1=C(/C=C/S(=O)(=O)O)C(C)=[N+]2C1=Cc1c(C)cc(C)n1[B-]2(F)F
HSC-2 [1]
  IC50: > 100 µM
HL-60 [2]
  IC50: > 100 µM
HSC-2 [3]
  IC50: > 100 µM
HL-60 [4]
  IC50: > 100 µM
[5]
  IC50: > 100 µM
[6]
  IC50: > 100 µM

## COC(=O)/C=C/C1=C(C)C2=Cc3c(C)cc(C)n3[B-](F)(F)[N+]2=C1C
HSC-2 [1]
  IC50: 5.4 µM
HL-60 [2]
  IC50: > 100 µM
HSC-2 [3]
  IC50: > 100 µM
HL-60 [4]
  IC50: 4.8 µM
[5]
  IC50: 5.3 µM
[6]
  IC50: > 100 µM

## CC1=C(I)C(C)=[N+]2C1=C(c1ccc(I)cc1)c1c(C)c(I)c(C)n1[B-]2(F)F
HSC-2 [1]
  IC50: 0.5 µM
HL-60 [2]
  IC50: 10 µM
HSC-2 [3]
  IC50: 10 µM
HL-60 [4]
  IC50: 0.42 µM
[5]
  IC50: 0.69 µM
[6]
  IC50: 95.5 µM

## COC(=O)C1=CCCCC1C1=C(C)C2=Cc3c(C)cc(C)n3[B-](F)(F)[N+]2=C1C (configuration not stated)
HSC-2 [1]
  IC50: 4.1 µM
HL-60 [2]
  IC50: > 100 µM
HSC-2 [3]
  IC50: > 100 µM
HL-60 [4]
  IC50: 4.9 µM
[5]
  IC50: 5 µM
[6]
  IC50: > 100 µM

## CC1=CC(C)=[N+]2C1=C(c1ccc(I)cc1)c1c(C)cc(C)n1[B-]2(F)F
HSC-2 [1]
  IC50: 5.1 µM
HL-60 [2]
  IC50: > 100 µM
HSC-2 [3]
  IC50: > 100 µM
HL-60 [4]
  IC50: 2.7 µM
[5]
  IC50: 5.7 µM
[6]
  IC50: > 100 µM

## COC(=O)C1=CCCC1C1=C(C)C2=Cc3c(C)c(C4CCC=C4C(=O)OC)c(C)n3[B-](F)(F)[N+]2=C1C (configuration not stated)
HL-60 [2]
  IC50: > 100 µM
HL-60 [4]
  IC50: 3.8 µM
[5]
  IC50: 4.8 µM
[6]
  IC50: > 100 µM

## CC1=C(I)C(C)=[N+]2C1=Cc1c(C)c(I)c(C)n1[B-]2(F)F
HSC-2 [1]
  IC50: 0.64 µM
HL-60 [2]
  IC50: > 100 µM
HSC-2 [3]
  IC50: > 100 µM
HL-60 [4]
  IC50: 0.062 µM
[5]
  IC50: 0.57 µM
[6]
  IC50: > 100 µM

## CC1=C(C=O)C(C)=[N+]2C1=Cc1c(C)cc(C)n1[B-]2(F)F
HSC-2 [1]
  IC50: > 100 µM
HL-60 [2]
  IC50: > 100 µM
HSC-2 [3]
  IC50: > 100 µM
HL-60 [4]
  IC50: > 100 µM
[5]
  IC50: > 100 µM
[6]
  IC50: > 100 µM

## CC1=CC(C)=[N+]2C1=Cc1c(C)cc(C)n1[B-]2(F)F
HSC-2 [1]
  IC50: 8.7 µM
HL-60 [2]
  IC50: > 100 µM
HSC-2 [3]
  IC50: > 100 µM
HL-60 [4]
  IC50: 4.4 µM
[5]
  IC50: 6.2 µM
[6]
  IC50: 76.8 µM

## COC(=O)/C=C/C1=C(C)C2=Cc3c(C)c(/C=C/C(=O)OC)c(C)n3[B-](F)(F)[N+]2=C1C
HSC-2 [1]
  IC50: 11.1 µM
HL-60 [2]
  IC50: > 100 µM
HSC-2 [3]
  IC50: > 100 µM
HL-60 [4]
  IC50: 5.2 µM
[5]
  IC50: 8.5 µM
[6]
  IC50: > 100 µM

## CCCCOC(=O)/C=C/C1=C(C)C2=Cc3c(C)c(/C=C/C(=O)OCCCC)c(C)n3[B-](F)(F)[N+]2=C1C
HSC-2 [1]
  IC50: 37.7 µM
HL-60 [2]
  IC50: > 100 µM
HSC-2 [3]
  IC50: > 100 µM
HL-60 [4]
  IC50: 57.7 µM
[5]
  IC50: > 100 µM
[6]
  IC50: > 100 µM
